Test results reported in ChEMBL document CHEMBL4680165, “β-Lactams with antiproliferative and antiapoptotic activity in breast and chemoresistant colon cancer cells” (Eur J Med Chem, 2020).
Active and inactive are the calls of the source. No cut-off for these calls is given here.

Tested on: HT-29
Assay: Antiproliferative activity against human HT-29 cells assessed as reduction in cell viability after 72 hrs by alamar blue assay
Format: functional, cell-based
Conditions: HT-29, 72 h
How it was run: (§1)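 Cells seeded at 5 x 10^3/well (MCF-7) or 1 x 10^4/well (HT-29, HEK-293T) and treated after 24 h with serial dilutions (0.001-100 µM) in 1% v/v ethanol vehicle. Alamar Blue 10% v/v added at 72 h, then 3-5 h at 37 °C in the dark; fluorescence ex 530/em 590 nm. Viability relative to vehicle; IC50 from dose-response curves; mean of three experiments in triplicate.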

SMILES	IC50 [nM]
COc1ccc([C@H]2[C@H](c3ccccc3)C(=O)N2c2cc(OC)c(OC)c(OC)c2)cc1	22
COc1ccc([C@H]2[C@H](c3ccccc3)C(=O)N2c2cc(OC)c(OC)c(OC)c2)cc1C	153
C=C(C)[C@@H]1C(=O)N(c2cc(OC)c(OC)c(OC)c2)[C@H]1c1ccc(OC)c(C)c1	358
COc1ccc([C@H]2CC(=O)N2c2cc(OC)c(OC)c(OC)c2)cc1Cl	154
COc1ccc([C@H]2CC(=O)N2c2cc(OC)c(OC)c(OC)c2)cc1F	15
COc1ccc([C@H]2CC(=O)N2c2cc(OC)c(OC)c(OC)c2)cc1I	260
COc1ccc([C@H]2[C@H](c3ccccc3)C(=O)N2c2cc(OC)c(OC)c(OC)c2)cc1O	430
COc1ccc([C@H]2[C@H](Oc3ccccc3)C(=O)N2c2cc(OC)c(OC)c(OC)c2)cc1Cl	314
COc1ccc([C@@H]2N(c3cc(OC)c(OC)c(OC)c3)C(=O)C2(Cl)Cl)cc1I	251
COc1ccc([C@H]2[C@H](Oc3ccccc3)C(=O)N2c2cc(OC)c(OC)c(OC)c2)cc1Br	577

Next, values leading:

IC50 [nM]	SMILES
18	COc1ccc([C@H]2[C@H](O)C(=O)N2c2cc(OC)c(OC)c(OC)c2)cc1Cl
21	COc1ccc([C@H]2[C@H](O)C(=O)N2c2cc(OC)c(OC)c(OC)c2)cc1I
293	C=C[C@@H]1C(=O)N(c2cc(OC)c(OC)c(OC)c2)[C@H]1c1ccc(OC)c(Cl)c1
190	COc1ccc([C@H]2[C@H](Cl)C(=O)N2c2cc(OC)c(OC)c(OC)c2)cc1I
306	C=C[C@@H]1C(=O)N(c2cc(OC)c(OC)c(OC)c2)[C@H]1c1ccc(OC)c(I)c1
37	C=C[C@@H]1C(=O)N(c2cc(OC)c(OC)c(OC)c2)[C@H]1c1ccc(OC)c(F)c1
325	COc1ccc([C@H]2[C@H](c3ccccc3)C(=O)N2c2cc(OC)c(OC)c(OC)c2)cc1Br
167	COc1ccc([C@H]2[C@H](N)C(=O)N2c2cc(OC)c(OC)c(OC)c2)cc1Cl
91	C=C[C@@H]1C(=O)N(c2cc(OC)c(OC)c(OC)c2)[C@H]1c1ccc(OC)c(Br)c1
238	COc1ccc([C@H]2[C@H](N)C(=O)N2c2cc(OC)c(OC)c(OC)c2)cc1F

Tested on: HT-29
Assay: Antiangiogenic activity in human HT29 cells assessed as reduction in IL-1beta secretion at 5 uM after 24 hrs by ELISA
Format: functional, cell-based
Conditions: not given
How it was run: (§2)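 HT-29 cells at 5 x 10^4 per well, cultured 24 h and then exposed to 5 µM compound. Conditioned medium collected on ice and stored at -80 °C. Cytokines and angiogenic, vascular-injury and chemokine factors measured by multiplex panels with overnight supernatant incubation (Angiogenesis Panel 1 and Vascular Injury Panel 2 same day). Medium undiluted except 1:4 for Vascular Injury Panel 2. Secretion normalised to lysate protein by BCA.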

SMILES	Activity
COc1ccc([C@H]2CC(=O)N2c2cc(OC)c(OC)c(OC)c2)cc1F	inactive
COc1ccc([C@H]2[C@H](c3ccccc3)C(=O)N2c2cc(OC)c(OC)c(OC)c2)cc1O	inactive

Tested on: not listed separately
Assay: Selectivity index, ratio of IC50 for human MCF7 cells to IC50 for human HT-29 cells assessed as reduction in cell viability after 72 hrs by alamar blue assay
Format: functional
Conditions: not given

SMILES	Ratio IC50
COc1ccc([C@H]2[C@H](c3ccccc3)C(=O)N2c2cc(OC)c(OC)c(OC)c2)cc1	0.68
COc1ccc([C@H]2[C@H](c3ccccc3)C(=O)N2c2cc(OC)c(OC)c(OC)c2)cc1C	3.02
C=C(C)[C@@H]1C(=O)N(c2cc(OC)c(OC)c(OC)c2)[C@H]1c1ccc(OC)c(C)c1	2.16
COc1ccc([C@H]2[C@H](O)C(=O)N2c2cc(OC)c(OC)c(OC)c2)cc1Cl	0.67
COc1ccc([C@H]2[C@H](O)C(=O)N2c2cc(OC)c(OC)c(OC)c2)cc1I	4.77
COc1ccc([C@H]2CC(=O)N2c2cc(OC)c(OC)c(OC)c2)cc1Cl	0.91
COc1ccc([C@H]2CC(=O)N2c2cc(OC)c(OC)c(OC)c2)cc1F	1.47
C=C[C@@H]1C(=O)N(c2cc(OC)c(OC)c(OC)c2)[C@H]1c1ccc(OC)c(Cl)c1	0.41
COc1ccc([C@H]2[C@H](Cl)C(=O)N2c2cc(OC)c(OC)c(OC)c2)cc1I	2.22
C=C[C@@H]1C(=O)N(c2cc(OC)c(OC)c(OC)c2)[C@H]1c1ccc(OC)c(I)c1	0.7
COc1ccc([C@H]2CC(=O)N2c2cc(OC)c(OC)c(OC)c2)cc1I	3.16
COc1ccc([C@H]2[C@H](c3ccccc3)C(=O)N2c2cc(OC)c(OC)c(OC)c2)cc1O	0.01
COc1ccc([C@H]2[C@H](c3ccccc3)C(=O)N2c2cc(OC)c(OC)c(OC)c2)cc1Br	2
COc1ccc([C@H]2[C@H](Oc3ccccc3)C(=O)N2c2cc(OC)c(OC)c(OC)c2)cc1Cl	1.37
COc1ccc([C@H]2[C@H](N)C(=O)N2c2cc(OC)c(OC)c(OC)c2)cc1Cl	0.84
COc1ccc([C@@H]2N(c3cc(OC)c(OC)c(OC)c3)C(=O)C2(Cl)Cl)cc1I	3.53
COc1ccc([C@H]2[C@H](Oc3ccccc3)C(=O)N2c2cc(OC)c(OC)c(OC)c2)cc1Br	1.42
C=C[C@@H]1C(=O)N(c2cc(OC)c(OC)c(OC)c2)[C@H]1c1ccc(OC)c(Br)c1	0.97
COc1ccc([C@H]2[C@H](N)C(=O)N2c2cc(OC)c(OC)c(OC)c2)cc1F	2.03

Tested on: HT-29
Assay: Antiangiogenic activity in human HT29 cells assessed as reduction in IL-1alpha secretion at 5 uM after 24 hrs by ELISA
Format: functional, cell-based
Conditions: not given
How it was run: as §2

SMILES	Activity
COc1ccc([C@H]2CC(=O)N2c2cc(OC)c(OC)c(OC)c2)cc1F	inactive
COc1ccc([C@H]2[C@H](c3ccccc3)C(=O)N2c2cc(OC)c(OC)c(OC)c2)cc1O	inactive

Tested on: MCF7
Assay: Antiproliferative activity against human MCF7 cells assessed as reduction in cell viability after 72 hrs by alamar blue assay
Format: functional, cell-based
Conditions: MCF7, 72 h
How it was run: as §1

SMILES	IC50 [nM]
COc1ccc([C@H]2[C@H](c3ccccc3)C(=O)N2c2cc(OC)c(OC)c(OC)c2)cc1	15
COc1ccc([C@H]2[C@H](c3ccccc3)C(=O)N2c2cc(OC)c(OC)c(OC)c2)cc1C	462
C=C(C)[C@@H]1C(=O)N(c2cc(OC)c(OC)c(OC)c2)[C@H]1c1ccc(OC)c(C)c1	773
COc1ccc([C@H]2CC(=O)N2c2cc(OC)c(OC)c(OC)c2)cc1Cl	140
COc1ccc([C@H]2CC(=O)N2c2cc(OC)c(OC)c(OC)c2)cc1F	22
COc1ccc([C@H]2CC(=O)N2c2cc(OC)c(OC)c(OC)c2)cc1I	821
COc1ccc([C@H]2[C@H](c3ccccc3)C(=O)N2c2cc(OC)c(OC)c(OC)c2)cc1O	4
COc1ccc([C@H]2[C@H](Oc3ccccc3)C(=O)N2c2cc(OC)c(OC)c(OC)c2)cc1Cl	430
COc1ccc([C@@H]2N(c3cc(OC)c(OC)c(OC)c3)C(=O)C2(Cl)Cl)cc1I	885
COc1ccc([C@H]2[C@H](Oc3ccccc3)C(=O)N2c2cc(OC)c(OC)c(OC)c2)cc1Br	818

Continued, values first:

IC50 [nM]	SMILES
12	COc1ccc([C@H]2[C@H](O)C(=O)N2c2cc(OC)c(OC)c(OC)c2)cc1Cl
100	COc1ccc([C@H]2[C@H](O)C(=O)N2c2cc(OC)c(OC)c(OC)c2)cc1I
120	C=C[C@@H]1C(=O)N(c2cc(OC)c(OC)c(OC)c2)[C@H]1c1ccc(OC)c(Cl)c1
421	COc1ccc([C@H]2[C@H](Cl)C(=O)N2c2cc(OC)c(OC)c(OC)c2)cc1I
215	C=C[C@@H]1C(=O)N(c2cc(OC)c(OC)c(OC)c2)[C@H]1c1ccc(OC)c(I)c1
38	C=C[C@@H]1C(=O)N(c2cc(OC)c(OC)c(OC)c2)[C@H]1c1ccc(OC)c(F)c1
651	COc1ccc([C@H]2[C@H](c3ccccc3)C(=O)N2c2cc(OC)c(OC)c(OC)c2)cc1Br
141	COc1ccc([C@H]2[C@H](N)C(=O)N2c2cc(OC)c(OC)c(OC)c2)cc1Cl
88	C=C[C@@H]1C(=O)N(c2cc(OC)c(OC)c(OC)c2)[C@H]1c1ccc(OC)c(Br)c1
483	COc1ccc([C@H]2[C@H](N)C(=O)N2c2cc(OC)c(OC)c(OC)c2)cc1F

Tested on: HT-29
Assay: Antiangiogenic activity in human HT-29 cells assessed as increase in IL-1RA secretion at 5 uM after 24 hrs by ELISA
Format: functional, cell-based
Conditions: not given
How it was run: as §2

SMILES	Activity
COc1ccc([C@H]2CC(=O)N2c2cc(OC)c(OC)c(OC)c2)cc1F	Active
COc1ccc([C@H]2[C@H](c3ccccc3)C(=O)N2c2cc(OC)c(OC)c(OC)c2)cc1O	Active

Tested on: not listed separately
Assay: Half life of the compound in phosphate buffer at pH 9 by HPLC analysis
Format: physicochemical
Conditions: not given
How it was run: (§3)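 Compound stock was 1 mg/mL in mobile phase; 30 µL was diluted into 1 mL phosphate buffer (pH 4, 7.4 or 9) and held at 37 °C. Samples were taken at 0, 5, 30 and 60 min, then hourly to 24 h. Analysis was reverse-phase C18 HPLC with acetonitrile/water mobile phase at 1 mL/min and detection at 254 nm.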

half-life [h]	SMILES
> 15	COc1ccc([C@H]2[C@H](Oc3ccccc3)C(=O)N2c2cc(OC)c(OC)c(OC)c2)cc1Cl
> 24	COc1ccc([C@H]2[C@H](N)C(=O)N2c2cc(OC)c(OC)c(OC)c2)cc1Cl

Tested on: HT-29
Assay: Antiangiogenic activity in human HT29 cells assessed as reduction in VEGF secretion at 5 uM after 24 hrs by ELISA
Format: functional, cell-based
Conditions: not given
How it was run: as §2

SMILES	Activity
COc1ccc([C@H]2CC(=O)N2c2cc(OC)c(OC)c(OC)c2)cc1F	inactive
COc1ccc([C@H]2[C@H](c3ccccc3)C(=O)N2c2cc(OC)c(OC)c(OC)c2)cc1O	inactive

Tested on: not listed separately
Assay: Half life of the compound in phosphate buffer at pH 4 by HPLC analysis
Format: physicochemical
Conditions: not given
How it was run: as §3

half-life [h]	SMILES
> 15	COc1ccc([C@H]2[C@H](Oc3ccccc3)C(=O)N2c2cc(OC)c(OC)c(OC)c2)cc1Cl
> 24	COc1ccc([C@H]2[C@H](N)C(=O)N2c2cc(OC)c(OC)c(OC)c2)cc1Cl

Tested on: not listed separately
Assay: Half life of the compound in phosphate buffer at pH 7.4 by HPLC analysis
Format: physicochemical
Conditions: not given
How it was run: as §3

half-life [h]	SMILES
> 15	COc1ccc([C@H]2[C@H](Oc3ccccc3)C(=O)N2c2cc(OC)c(OC)c(OC)c2)cc1Cl
> 24	COc1ccc([C@H]2[C@H](N)C(=O)N2c2cc(OC)c(OC)c(OC)c2)cc1Cl

Species: Bos taurus
Assay: Inhibition of bovine brain tubulin polymerization at 10 uM measured at 30 sec interval for 30 mins in presence of GTP by turbidimetry-based spectrophotometric method
Conditions: not given

SMILES	inhibition
COc1ccc([C@H]2[C@H](O)C(=O)N2c2cc(OC)c(OC)c(OC)c2)cc1Cl	Active
